For 167 variants, yeast fitness results are on record in the RNAGym collection of RNA variant scans (doi:10.1126/science.aae0568).

The chains are these.
B1: tRNA (parent)
chain: GUUCCGUUGGCGUAAUGGUAACGCGUCUCCCUCCUAAGGAGAAGACUGCGGGUUCGAGUCCCGUACGGAACG

This sample holds only a part of the variants without activity. Where only a bound is given, the exact number is not on record here.

Variants of B1 are the subject of the series. The series is described as follows: yeast fitness relative to wild type (ratio to wild type); higher = fitter; tRNA-Arg(CCU), competitive growth, 37 C, YPD. In a few lines:
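The tRNA-Arg(CCU) gene variants were made by chemical synthesis with a 3% per-site mutation rate at 69 sites and inserted at the native genomic locus of Saccharomyces cerevisiae. After pooling, the strains were competed in YPD at 37°C for 24 hours in six parallel replicates. Gene amplicons from the start population and each end population were read by 100-nucleotide paired-end sequencing, and Darwinian fitness relative to wild type was taken from genotype frequency changes. Genotypes needed ≥ 100 starting reads, and estimates < 0.5 were set to 0.5.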
On to U13C U59C, for which the yeast fitness was determined as 0.858.
Regarding C34U G48A, the yeast fitness is 0.798.
On to C24U G39C A70G, for which the yeast fitness was at most 0.5.
C31U G41U G63A: the yeast fitness was 0.721.
Turning to C27A C62G A65U, the yeast fitness is at most 0.5.
The value for U26G G50C A57G was 0.529.
In the case of U7A G10A A37G G41C A42U C46A C61G, the yeast fitness was found to be 0.738.
As for U2A C29A A43C, the yeast fitness is at most 0.5.
In the case of A14C, the yeast fitness came to 0.868.
The same measure for G41A C66U: 0.685; for C33A A36U: 0.615.
For U2C C46G A65C, the yeast fitness was 0.678.
Regarding C5A U19A G68C, the yeast fitness stood at 0.539.
In the case of A14U U16G U19A A42G, the yeast fitness amounted to 0.512.
With G6C C29G U35C A57G, the yeast fitness was at most 0.5.
As to C4U A14G, the yeast fitness was 0.856.
For C30A G48C C61U, the yeast fitness came out at 0.631.
Turning to A42U A43U C62A A65U A69G, the yeast fitness turned out to be 0.567.
The same measure for G17A G56C: 0.527; for U2C U35G G52A: at most 0.5; for C24A U59A C61U: 0.567.
As for C11G G17A A20U C33G A43C C61G A65G, the yeast fitness was at most 0.5.
As to U3C C46G, the yeast fitness is 0.912.
Consider A20U C62U A65C, for which the yeast fitness was 0.682.
In the case of U8A C49U A69U, the yeast fitness was 0.537.
For the variant U7A C27U G52C G68C, the yeast fitness is at most 0.5.
Regarding G10A U35G A43G C46U A69U, the yeast fitness was at most 0.5.
For the variant U2A U32C U35C A36G, the yeast fitness was at most 0.5.
On to U8G C49U, for which the yeast fitness was found to be 0.668.
U13C A15C G48A: the yeast fitness was at most 0.5.
On to C11G U32C, for which the yeast fitness turned out to be 0.597.
Turning to G10A A21C C24A G63A A65C, the yeast fitness is at most 0.5.
C4A U8G A69U: the yeast fitness is at most 0.5.
Take A14G A21G: the yeast fitness stood at 0.989.
Take C5A G39A G44A C62G C66G: the yeast fitness is at most 0.5.
With G10A G18A C46A A65U, the yeast fitness is at most 0.5.
On to U54C U64C, for which the yeast fitness is 0.758.
For A43C C46U, the yeast fitness was found to be 1.03.
Turning to U28C A57C, the yeast fitness was determined as 0.586.
Regarding C46A U47G G50A, the yeast fitness came to 0.544.
For A14U G17A A43C C46U, the yeast fitness was at most 0.5.
As to A36C C61G, the yeast fitness was 0.609.
Take C30U C46A G63C A70G: the yeast fitness was at most 0.5.
Consider C30U G39C G50A, for which the yeast fitness is at most 0.5.
For G12C C22U U54C C61U, the yeast fitness came out at 0.532.
As to C4G G51U, the yeast fitness was 0.654.
In the case of G41A G67U G68C, the yeast fitness turned out to be 0.507.
On to U7A A14C A20G C27U A45U G67A, for which the yeast fitness is at most 0.5.
For the variant U3C A14U U28G, the yeast fitness was at most 0.5.
Regarding A20C A69U, the yeast fitness worked out at 1.04.
On to C33A C62U G67A, for which the yeast fitness is at most 0.5.
The same measure for A21U C22U G48C A65G C66U: at most 0.5; for A45C G67U: 0.874; for C46A U54C: 0.888.
For U16G C62A, the yeast fitness was 0.643.
The same measure for U16G A20C G67C: at most 0.5; for C4U C46G G63C C66A: at most 0.5.
Turning to G25A C30G, the yeast fitness was 0.636.
Turning to U3A U7G A14U G25A G41C C46U U59C C61A, the yeast fitness is at most 0.5.
As for G17A C30U A40U A57U, the yeast fitness is at most 0.5.
The value for C4U C22G A36C C62G A70C was at most 0.5.
The same measure for U3C U26C: 0.886.
As for C29U U32G, the yeast fitness stood at 0.686.
Turning to A14G C29U A37G A65G, the yeast fitness is at most 0.5.
For the variant G23C G38A, the yeast fitness was found to be 0.696.
The value for C11G G23C A37G A57C was 0.979.
Take A37C A42U C49A: the yeast fitness was at most 0.5.
The value for G18A A40G C62A A65U C66U was at most 0.5; that for G10C A45G was 0.716; that for A14U A20C A37C C49G was at most 0.5.
On to G12C C30U A70U, for which the yeast fitness is at most 0.5.
On to C27G C33G C60U C61G, for which the yeast fitness was 0.503.
As for U2G C27A G67U, the yeast fitness was at most 0.5.
The value for G38A G58C A70U was 0.748.
With G9A C22A C33G U35A C55U, the yeast fitness is at most 0.5.
In the case of C5U U28C C29U G63C A65U, the yeast fitness was at most 0.5.
The same measure for C22A G68A: 0.869; for A20C C30A A65C: 0.583.
On to C5U A20C G63A, for which the yeast fitness came out at 0.607.
As to U2G C22U U32C G50C, the yeast fitness was 0.658.
For U47A C62G, the yeast fitness is 0.856.
Turning to A65G A69C, the yeast fitness was 0.984.
For the variant A57U A65C C66G, the yeast fitness was at most 0.5.
The value for C22G C30G C55A was at most 0.5; that for A15U U28A C46A was 0.507.
The value for G44C C46G C55U was at most 0.5.
The value for C30A A43U C61U was 0.602.
For A21U C34G A42U C61U, the yeast fitness is at most 0.5.
Turning to G9A C34U G67A, the yeast fitness was at most 0.5.
The value for C5A C33A G39C G51C C62U A69C was at most 0.5; that for A43C C66U was 0.948; that for C5G C11A A14G G25C C29G A57U C66U was at most 0.5.
As for C11G C29U A36C A42G C46G, the yeast fitness was at most 0.5.
As to G9C A15G C24A C49U, the yeast fitness was at most 0.5.
The same measure for C11U C33G A37U: at most 0.5; for C4A U19C U35C G48A: at most 0.5.
The same measure for C24U U53A C55A: 0.65; for C5U G44A U64G: 0.532.
Consider G9A C11U C31U, for which the yeast fitness was determined as 0.704.
Regarding U16C C22U A37U G67C, the yeast fitness is at most 0.5.
U2A G25A G68A: the yeast fitness came out at 0.64.
In the case of C5G A14U G18A A21U A42G G56C, the yeast fitness is at most 0.5.
On to C34U G41A C55A, for which the yeast fitness is at most 0.5.
The same measure for C31A U59A A70C: at most 0.5.
Turning to G6A U8A A14C A21U A40G, the yeast fitness was at most 0.5.
The value for U16C C22A C30U C31G was at most 0.5; that for G12C C55G was 0.608.
Turning to G10C C11G G50A A65C, the yeast fitness was at most 0.5.
Turning to C22G U47A A70C, the yeast fitness is at most 0.5.
Take U7A A42U A45G: the yeast fitness was at most 0.5.
As for G9A C11U C27U A36G, the yeast fitness is at most 0.5.
For the variant U13A A20G C24U U35C C49U C60A C66G, the yeast fitness was at most 0.5.
The same measure for U2C C5G C46U: 0.872.
A14U C24G U54G: the yeast fitness is at most 0.5.
C5U U32C G39A C60U C61G: the yeast fitness was 0.527.
The value for C4U C31G A45C C49A was at most 0.5.
As to C29G C33U G58C C60G C62A, the yeast fitness is at most 0.5.
Take C4G U7C C27A C66A A70U: the yeast fitness is at most 0.5.
For C11G C34U A42C C66A, the yeast fitness was at most 0.5.
In the case of A20G U54G A57U, the yeast fitness was at most 0.5.
The same measure for A14U A15C C31G A43U: 0.627.
As for U2C A40U A42C C66U, the yeast fitness is at most 0.5.
For C34U A45U, the yeast fitness came to 0.686.
In the case of G17A C60U, the yeast fitness was found to be 0.594.
On to U28A A36U C61A A69U, for which the yeast fitness is at most 0.5.
Turning to A14G U28C G67A, the yeast fitness turned out to be 0.534.
The value for G39C U59A C60G was 0.541; that for C5U G18C G52C was at most 0.5.
Consider A14G C22A C27G A42U, for which the yeast fitness was at most 0.5.
As for G10C G12A A36G C46A U47A, the yeast fitness was at most 0.5.
In the case of C24G A65C, the yeast fitness stood at 0.648.
As for G6C A40G C60U C61U, the yeast fitness was determined as 0.513.
As for A14U U16A U26G C29G G67C, the yeast fitness was at most 0.5.
As for U7C C11A, the yeast fitness was found to be 0.556.
As for C4U G12C C49G, the yeast fitness came out at 0.533.
For the variant U13C A15G C29A, the yeast fitness was 0.508.
On to A20G C31A C34G A45U, for which the yeast fitness is at most 0.5.
As to C22G C34A G67U, the yeast fitness was at most 0.5.
On to A57U U59A A65C, for which the yeast fitness was at most 0.5.
On to U2C C5G C24U G38C G39A, for which the yeast fitness is at most 0.5.
With U2G C11G A20U C24G, the yeast fitness is 0.534.
Regarding G17C U28A C34G G38A G51A, the yeast fitness is 0.512.
The same measure for U53A C55U: 0.545.
In the case of U2C A20G A42U, the yeast fitness is 0.642.
The value for G10A A21C A40G U59C was at most 0.5; that for C11U C34G A69C was 0.535; that for C31U C46A A57C A65U was at most 0.5.
Take A15C C29G C30G U47C: the yeast fitness is at most 0.5.
Take U19C C33A A36C C55U: the yeast fitness is at most 0.5.
In the case of A20G C24A A42U, the yeast fitness amounted to 0.546.
With U32A U54C, the yeast fitness was found to be 0.629.
On to G18A C34A, for which the yeast fitness was at most 0.5.
The same measure for U16A C31A A40C: at most 0.5; for U3A C34U A45G C49U U53A: at most 0.5.
The same measure for C29A G44A U64C: 0.56; for U13C C55A: 0.611; for G9A U16C A20C C61U: at most 0.5.
With U3A C11A C33U G58C, the yeast fitness was at most 0.5.
The value for C4A C5G C22U was at most 0.5.
In the case of A14U U16A C22U C24A G67A A69C, the yeast fitness was determined as 0.67.
For the variant G39A C49U, the yeast fitness amounted to 0.842.
In the case of A14U U26A C62G, the yeast fitness is at most 0.5.
Turning to G12A C33G A36C G44A, the yeast fitness was at most 0.5.
In the case of C5A C30A C34U C46U, the yeast fitness was at most 0.5.
The same measure for C4U C30A G63A: 0.828.
C5A C11G C30U A36C A42G C61G: the yeast fitness was at most 0.5.
Take U2G C11G U19C A20G C24U C31G: the yeast fitness was at most 0.5.
